The subject of test [1] is Escherichia coli. The experiment in a line: Inhibition of Escherichia coli DdlB assessed as residual activity at 500 uM. The gist of the method: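 Endpoint phosphate-release assay using purified DdlB with 500 µM test compound, 700 µM D-Ala, 500 µM ATP, in 38.5 mM Hepes pH 8.0 with MgCl2, (NH4)2SO4 and 5% DMSO. Run 30 min at 37 °C, then Biomol reagent and A650 read. Residual activity relative to an uninhibited assay. Mean of two independent experiments.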

The nature of test [2]: Inhibition of Escherichia coli DdlB. The gist of the method:
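Purified E. coli DdlB in 38.5 mM Hepes pH 8.0, 3.25 mM MgCl2, 6.5 mM (NH4)2SO4, 700 µM D-Ala, 500 µM ATP, 5% DMSO, with a range of inhibitor concentrations. Incubated 30 min at 37 °C. Released phosphate detected by Biomol reagent, A650 after 5 min. IC50 taken from residual activity versus no-inhibitor control. Means of two independent experiments.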

The subject of test [3] is Escherichia coli. The experiment in a line: Antibacterial activity against Escherichia coli 1411. The format is functional. The gist of the method: (§1)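 Broth microdilution MIC in IsoSensitest broth; inoculum 10⁴ cells per mL for E. coli, 10⁶ cells per mL for S. aureus. Compounds in 2-fold dilution series prepared in 50% DMSO. Incubated 16 h at 37 °C with OD600 read every 10 min, shaken 30 s before each read. MIC = lowest concentration preventing growth.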

Test [4] has as its system Escherichia coli. The test can be described thus: Antibacterial activity against acrAB deficient Escherichia coli 1411. The class given is functional. The gist of the method: as §1
In a further test the test system is Staphylococcus aureus. The test can be described thus: Antibacterial activity against Staphylococcus aureus 8325-4. The format is functional. The gist of the method:
as §1

Converted amounts (≈) assume the structure as drawn.

For the compound `COC(=O)NNC(=O)NC1CCCCC1`, the Activity in the test with Escherichia coli [1] is 1%.
Regarding `CCOC(=O)/N=N/C(=O)Nc1ccc(F)cc1`, the Activity with Escherichia coli [1] turned out to be 37%.
On to `O=C(/N=N/C(=O)Nc1ccccc1)NCc1ccccn1`, for which, in test [2], the midpoint of inhibition, the IC50, lay at 111 µM. The MIC against Escherichia coli [3], against Escherichia coli [4] and with Staphylococcus aureus was 64 µg/mL (≈ 226 µM) in each case.
As for `CCC(C)c1ccc(NC(=O)/N=N/C(=O)NCCCl)cc1` (stereo not drawn), in test [2], the IC50 amounted to 25 µM. The MIC in the test with Escherichia coli [3], against Escherichia coli [4] and against Staphylococcus aureus was greater than 256 µg/mL each time.
Take `COC(=O)/N=N/C(=O)NCCCl`: the Activity in the test on Escherichia coli [1] is 7%.
Regarding `CCOC(=O)/N=N/C(=O)Nc1ccc([N+](=O)[O-])cc1`, in the test on Escherichia coli [1], the Activity was 40%.
The compound `O=C(/N=N/C(=O)Nc1ccccc1)NCc1cccnc1` registered an IC50 in test [2] of 36 µM. The MIC in the test on Escherichia coli [3] is 64 µg/mL (≈ 226 µM); with Escherichia coli [4] it was 64 µg/mL (≈ 226 µM); against Staphylococcus aureus it was 128 µg/mL (≈ 452 µM).
Compound `O=C(/N=N/C(=O)NCCCl)NCCCl` gave an IC50 in test [2] of 133 µM. Moreover, the MIC against Escherichia coli [3], in the test with Escherichia coli [4] and against Staphylococcus aureus was greater than 256 µg/mL throughout.
For `CC(C)c1ccc(NC(=O)/N=N/C(=O)NCCCl)cc1`, the IC50 in test [2] turned out to be 49 µM. Also, the MIC in the test on Escherichia coli [3], in the test on Escherichia coli [4] and with Staphylococcus aureus was greater than 256 µg/mL in each case.
Consider `CCOC(=O)NNC(=O)Nc1ccc([N+](=O)[O-])cc1`, for which the Activity in the test on Escherichia coli [1] worked out at 1%.
Compound `N[C@@H]1CONC1=O` [CYCLOSERINE] had an IC50 in test [2] of 314 µM. The MIC against Escherichia coli [3] was determined as 16 µg/mL (≈ 157 µM); against Escherichia coli [4] it was 16 µg/mL (≈ 157 µM); in the test with Staphylococcus aureus, 32 µg/mL (≈ 313 µM).
For `CC(C)(C)OC(=O)/N=N/C(=O)NCCCl`, the Activity in the test with Escherichia coli [1] was 7%.
Turning to `CCOC(=O)/N=N/C(=O)Nc1cccc(Cl)c1`, the Activity with Escherichia coli [1] worked out at 33%.
In the case of `CCOC(=O)NNC(=O)Nc1cccc(Cl)c1`, in the test with Escherichia coli [1], the Activity stood at 0%.
`CC(C)(C)c1ccc(NC(=O)/N=N/C(=O)NCc2ccncc2)cc1`: in test [2], the IC50 was greater than 500 µM.
Consider `O=C(/N=N/C(=O)Nc1cccc(Cl)c1)NCc1cccnc1`, for which the IC50 in test [2] stood at 15 µM. Also, the MIC against Escherichia coli [3] was determined as 64 µg/mL (≈ 201 µM); in the test with Escherichia coli [4], 64 µg/mL (≈ 201 µM); in the test with Staphylococcus aureus it was 256 µg/mL (≈ 806 µM).
Turning to `CCOC(=O)NNC(=O)Nc1ccccc1`, the Activity in the test with Escherichia coli [1] turned out to be 1%.
Regarding `O=C(/N=N/C(=O)Nc1cccc(Cl)c1)NCc1ccncc1`, inhibition in test [2] was half-maximal at 33 µM (IC50). Moreover, the MIC against Escherichia coli [3], against Escherichia coli [4] and in the test with Staphylococcus aureus was 64 µg/mL (≈ 201 µM) throughout.
`O=C(/N=N/C(=O)NCc1ccccn1)NCCCl` came in with an IC50 in test [2] of 119 µM. Also, the minimal inhibitory concentration (MIC) against Escherichia coli [3], in the test with Escherichia coli [4] and with Staphylococcus aureus was greater than 256 µg/mL each time.
On to `O=C(/N=N/C(=O)Nc1ccc(F)cc1)NCc1ccncc1`, for which half-maximal inhibition in test [2] (IC50) was put at 73 µM. For the same compound, the figures for the MIC in the test with Escherichia coli [3], in the test on Escherichia coli [4] and against Staphylococcus aureus were 64 µg/mL (≈ 212 µM), 64 µg/mL (≈ 212 µM) and 128 µg/mL (≈ 425 µM), respectively.
In test [2], `O=C(/N=N/C(=O)NCc1cccnc1)NCc1cccnc1` yielded an IC50 of 123 µM. Also, the MIC in the test on Escherichia coli [3], with Escherichia coli [4] and in the test on Staphylococcus aureus was greater than 256 µg/mL each time.
Take `CCOC(=O)/N=N/C(=O)Nc1ccccc1`: in the test on Escherichia coli [1], the Activity worked out at 1%.
Consider `CN(C)CCNC(=O)/N=N/C(=O)Nc1ccccc1`, for which, in test [2], the IC50 is greater than 500 µM.
As for `CCOC(=O)NNC(=O)Nc1ccc(F)cc1`, in the test with Escherichia coli [1], the Activity turned out to be 0%.
Consider `CN(C)CCNC(=O)NNC(=O)Nc1ccccc1`, for which, in the test on Escherichia coli [1], the Activity amounted to 2%.
For `O=C(NCc1cccnc1)NNC(=O)Nc1cccc(Cl)c1`, the Activity in the test with Escherichia coli [1] is 3%.
In test [2], `O=C(/N=N/C(=O)NC1CCCCC1)NCc1ccncc1` showed an IC50 of 121 µM. The MIC was found to be 256 µg/mL (≈ 885 µM) with Escherichia coli [3], 256 µg/mL (≈ 885 µM) in the test with Escherichia coli [4] and 128 µg/mL (≈ 442 µM) against Staphylococcus aureus.
As to `O=C(/N=N/C(=O)Nc1ccccc1)NCc1ccncc1`, it took 106 µM to reach half-maximal inhibition in test [2] (IC50). Also, the results for the MIC in the test with Escherichia coli [3], against Escherichia coli [4] and against Staphylococcus aureus were 64 µg/mL (≈ 226 µM), 32 µg/mL (≈ 113 µM) and 128 µg/mL (≈ 452 µM), respectively.
On to `COC(=O)NNC(=O)NCCCl`, for which, in the test on Escherichia coli [1], the Activity amounted to 5%.
Regarding `O=C(NCc1cccnc1)NNC(=O)Nc1ccccc1`, in the test on Escherichia coli [1], the Activity turned out to be 0%.
Turning to `O=C(/N=N/C(=O)NCc1ccncc1)NCCCl`, the 50% inhibitory concentration (IC50) in test [2] was found to be 236 µM. For the same compound, the results for the MIC against Escherichia coli [3], against Escherichia coli [4] and in the test on Staphylococcus aureus were 128 µg/mL (≈ 475 µM), 128 µg/mL (≈ 475 µM) and greater than 256 µg/mL, respectively.

As a reminder, the IC50 is the concentration that inhibits the measured activity by half. As a reminder, the MIC is the smallest concentration in the dilution series that meets the test's criterion for growth inhibition.

Values taken from ChEMBL document CHEMBL1139126, “Diazenedicarboxamides as inhibitors of D-alanine-D-alanine ligase (Ddl)” (Bioorg Med Chem Lett, 2007).
